Source: ChEMBL document CHEMBL3525985, “Regiospecificity and stereospecificity of human UDP-glucuronosyltransferases in the glucuronidation of estriol, 16-epiestriol, 17-epiestriol, and 13-epiestradiol” (Drug Metab Dispos, 2013)
Blank lines part the entries; values can stand above or below the compound they belong to.

Legend:
Type in all cases: ADME
[1] = biological target: T1, UDP-glucuronosyltransferase 1A10 (Homo sapiens, UniProt Q9HAW8); test: Drug metabolism assessed as human UGT1A10-mediated 13-epiestradiol-3-glucuronide formation at 200 uM after 15 to 60 mins by HPLC analysis in presence of UDPGA; details: recombinant enzyme
T1 sequence (Q9HAW8 whole entry): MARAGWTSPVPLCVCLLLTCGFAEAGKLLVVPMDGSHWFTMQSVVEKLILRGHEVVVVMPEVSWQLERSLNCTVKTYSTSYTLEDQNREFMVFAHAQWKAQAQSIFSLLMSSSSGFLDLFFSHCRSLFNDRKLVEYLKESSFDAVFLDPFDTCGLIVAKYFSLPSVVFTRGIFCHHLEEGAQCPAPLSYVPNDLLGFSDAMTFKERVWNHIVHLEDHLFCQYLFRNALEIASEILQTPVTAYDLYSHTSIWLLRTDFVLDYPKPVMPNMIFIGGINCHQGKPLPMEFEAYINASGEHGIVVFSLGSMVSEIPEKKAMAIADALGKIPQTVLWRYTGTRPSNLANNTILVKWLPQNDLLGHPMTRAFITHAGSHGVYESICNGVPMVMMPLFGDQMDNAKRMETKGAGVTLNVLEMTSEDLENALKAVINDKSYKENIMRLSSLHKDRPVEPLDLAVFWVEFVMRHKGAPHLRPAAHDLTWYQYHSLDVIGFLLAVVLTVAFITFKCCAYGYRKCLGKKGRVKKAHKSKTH
Method in brief: (§1)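 Screening at a single substrate concentration of 200 μM, in triplicate. The reaction used 5 or 50 µg of UGT-enriched insect cell membranes in 50 mM phosphate pH 7.4 with 10 mM MgCl₂ and 5 mM UDPGA, 10% final DMSO. Incubation was 15–60 min at 37°C. Perchloric acid stopped the reaction and supernatants were analysed by HPLC. Controls lacked UDPGA. Rates were normalized to relative UGT expression level.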

[2] = biological target: T2, UDP-glucuronosyltransferase 2B7 (Homo sapiens, UniProt P16662); test: Drug metabolism assessed as recombinant human C-terminal His-tagged UGT2B7-mediated 16-epiestriol-16-glucuronide formation at 5 mg after 5 hrs by NMR spectroscopic analysis in presence of UDPGA
T2 sequence (P16662 whole entry): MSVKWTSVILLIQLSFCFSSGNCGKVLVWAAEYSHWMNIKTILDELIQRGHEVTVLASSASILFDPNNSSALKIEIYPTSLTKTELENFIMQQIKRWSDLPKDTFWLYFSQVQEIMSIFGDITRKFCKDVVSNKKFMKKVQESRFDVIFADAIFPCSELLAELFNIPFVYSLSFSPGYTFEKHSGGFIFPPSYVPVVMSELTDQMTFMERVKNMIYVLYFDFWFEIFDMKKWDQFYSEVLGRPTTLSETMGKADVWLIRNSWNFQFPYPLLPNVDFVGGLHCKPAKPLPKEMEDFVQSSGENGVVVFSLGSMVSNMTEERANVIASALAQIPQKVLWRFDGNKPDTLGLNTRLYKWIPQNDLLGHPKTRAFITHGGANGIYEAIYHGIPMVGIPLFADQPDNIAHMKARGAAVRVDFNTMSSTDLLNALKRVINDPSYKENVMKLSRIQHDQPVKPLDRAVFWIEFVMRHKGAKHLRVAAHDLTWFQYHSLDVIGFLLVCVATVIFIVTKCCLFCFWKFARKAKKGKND

[3] = biological target: T3, UDP-glucuronosyltransferase 1A4 (Homo sapiens, UniProt P22310); test: Drug metabolism assessed as recombinant human C-terminal His-tagged UGT1A4-mediated 16-epiestriol-16-glucuronide formation at 200 uM after 15 to 60 mins by HPLC analysis in presence of UDPGA; details: recombinant enzyme; method in brief: as §1
T3 sequence (P22310 whole entry): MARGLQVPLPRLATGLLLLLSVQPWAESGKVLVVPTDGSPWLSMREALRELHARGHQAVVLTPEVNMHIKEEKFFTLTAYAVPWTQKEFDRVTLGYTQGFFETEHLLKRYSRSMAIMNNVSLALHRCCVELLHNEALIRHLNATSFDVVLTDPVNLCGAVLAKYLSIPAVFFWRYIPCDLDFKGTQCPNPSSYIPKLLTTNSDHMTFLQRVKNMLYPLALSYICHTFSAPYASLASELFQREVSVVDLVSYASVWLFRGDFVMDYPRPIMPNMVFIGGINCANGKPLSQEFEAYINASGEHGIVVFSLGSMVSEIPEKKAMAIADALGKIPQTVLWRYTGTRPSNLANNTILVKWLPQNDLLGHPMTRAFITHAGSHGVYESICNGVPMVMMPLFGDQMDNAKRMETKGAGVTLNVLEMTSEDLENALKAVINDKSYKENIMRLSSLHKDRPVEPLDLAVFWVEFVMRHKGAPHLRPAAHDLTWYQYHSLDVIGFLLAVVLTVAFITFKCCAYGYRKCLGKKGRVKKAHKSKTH

[4] = biological target: T2, UDP-glucuronosyltransferase 2B7; test: Inhibition of recombinant human C-terminal His-tagged UGT2B7 after 15 to 60 mins by Michaelis-Menten equation analysis in presence of UDPGA
Method in brief: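 Kinetics with His-tagged UGT-enriched insect-cell membranes (5 or 50 µg): aglycone 0.2–300 µM in 10% DMSO, 5 mM UDPGA, 10 mM MgCl₂, 50 mM phosphate pH 7.4, 15–60 min at 37°C. Substrate consumption kept at or below 10%. Glucuronides quantified by HPLC in triplicate, rates normalized to expression, and data fitted to Michaelis-Menten.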

[5] = Drug metabolism in human intestine microsomes assessed as estriol-16-glucuronide formation after 15 to 60 mins by Michaelis-Menten equation analysis in presence of UDPGA
Method in brief: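 Pooled human intestine microsomes (6 donors), 0.5 or 10 µg, with alamethicin at 5% of total protein. Incubated with 50 mM phosphate pH 7.4, 10 mM MgCl₂, 5 mM UDPGA and 10% DMSO for 15–60 min at 37°C. Each glucuronide regioisomer quantified by HPLC, in triplicate, with substrate consumption at or below 10%.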

Drug metabolism [1]: metabolite_detected
Structure (SMILES): C[C@@]12CC[C@@H]3c4ccc(O)cc4CC[C@H]3[C@@H]1CC[C@@H]2O

Drug metabolism [2]: metabolite_detected | Drug metabolism [3]: metabolite_not_detected | Ki [4]: 162 µM
Structure (SMILES): C[C@]12CC[C@@H]3c4ccc(O)cc4CC[C@H]3[C@@H]1C[C@H](O)[C@@H]2O [EPIESTRIOL]

Km [5]: 5.1 µM | Vmax [5]: 953 pmol/min/mg
Structure (SMILES): C[C@]12CC[C@@H]3c4ccc(O)cc4CC[C@H]3[C@@H]1C[C@@H](O)[C@@H]2O [ESTRIOL]
